Source: PubChem (several laboratories)
NSD2 HMT inh: blocks human histone methyltransferase NSD2. NSD2 peptide methylation, AlphaScreen, 120 min. inhibition, % at 12.5 µM. actives 0.54% (n = 310,000). AID 743445; in the data active means inhibition above about 50%
Casp6 inh: blocks human caspase-6 cleavage activity; P55212; purified caspase-6, Z-VEID-R110 cleavage fluorescence; inhibition, % at 12.5 µM; actives 0.53% (n = 350,000);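 active means mean inhibition across replicates at least about 35%, with every replicate also reaching that limit, limit read from the data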;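 further: 0% = median of neutral control wells and 100% = no fluorescence left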
LEDGF integ inh: blocks HIV-1 LEDGF/p75-dependent DNA integration | inhibition, % at 3.7 µM | TR-FRET IN-LEDGF/p75 DNA integration, Eu/Cy5 | actives 0.64% (n = 370,000);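 active means inhibition above the screen-wide mean plus 3 SD, cut at about 13% in these data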;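 further: signal is the Cy5 over europium emission ratio at 671 and 618 nm; 0% = plate median of compound wells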
MBD2 inh: inhibitors of human MBD2 binding to methylated oligonucleotide. Q9UBB5. TR-FRET. inhibition, % at 4.4 µM. actives 0.31% (n = 370,000); in the data active means inhibition above about 13%
TDP2 inh: TDP2 (human) inhibition, absorbance primary screen | O95551 | recombinant TDP2, T5PNP hydrolysis, p-nitrophenol absorbance 415 nm | inhibition, % at 12.8 µM | actives 0.34% (n = 370,000) | AID 720702;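 active means inhibition above the mean of all tested compounds plus 3 SD, set per campaign, cut at about 25% in these data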;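 further: 0% = DMSO with enzyme and 100% = buffer with substrate but no TDP2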
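Incubation: 2 h at 37 °C; Test system: recombinant human TDP2; Quantity: enzyme 120 nM; Read-out basis: percent inhibition; Medium: 50 mM Tris-HCl pH 7.5 with Mg2+, KCl, DTT, BSA; Repeats: single replicate; Compound: 12.8 µM single point, 1% DMSO; Signal: epi absorbance; Reagent: 5 mM T5PNP chromogenic substrate; Benchmarks: no-enzyme high, DMSO-plus-enzyme low.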
UHRF1 MBD2 ctr: blocks human UHRF1 binding to methylated DNA; Q96T88; actives 0.75% (n = 370,000); UHRF1 binding to methylated oligo, TR-FRET; AID 687016; inhibition, % at 4.4 µM; in the data active means inhibition above about 21%;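 further: UHRF1 SRA domain binding a hemimethylated CpG hairpin DNA probe; 0% = median of test compound wells and 100% = reference inhibitor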
Numbers without * were called inactive; . = no result given. Only some compounds are listed: those with a hit (about 1.9% of all), similar ones and a draw of the others.

SMILES | NSD2 HMT inh | Casp6 inh | LEDGF integ inh | MBD2 inh | TDP2 inh | UHRF1 MBD2 ctr
Cc1noc(C)c1NC(=O)Nc1ccc2c(c1)CC(=O)N([C@H](C)CO)C[C@@H](C)[C@H](CN(C)S(=O)(=O)c1ccccc1)O2 | . | 0 | . | . | . | .
COc1ccc(C(=O)NCC(c2ccco2)N2CCCCC2)cc1S(=O)(=O)Nc1ccc(C)cc1 (stereo not drawn) | 0 | 2 | -2 | 2 | 4 | 0
CC(=O)N1CCc2c(sc(NC(=O)C3CCCCC3)c2C(N)=O)C1 | . | 75* | 4 | -8 | 9 | -2
Cc1cc(C)n2cc(CSCc3ccco3)nc2n1 | 2 | . | 1 | -1 | 10 | -3
Cc1nc(Cl)c(C(=O)NC(C)(C)C)c(C)c1Cl | 0 | . | -4 | 4 | 2 | 47*
COC(=O)c1cc(NC(=O)CN2C(=O)CSC2=O)ccc1Cl | . | . | 4 | 8 | -1 | 23*
C[C@H]1CN([C@@H](C)CO)C(=O)c2cc(C3=CCCCC3)cnc2O[C@H]1CN(C)Cc1ccc(C(=O)O)cc1 | . | 1 | . | . | . | .
CCCc1nc2c(C)cc(Br)cn2c1Cc1ccccc1OC | . | -3 | 0 | 9 | -5 | 22*
Cc1cccc(CC2CC(=O)N(CCc3ccc4c(c3)OCO4)C2=O)c1 (stereo not drawn) | -2 | 0 | 7 | 12 | -8 | 40*
CC(C)(C)c1[nH]nc2c1C(c1ccncc1)C(C#N)=C(N)O2 (stereo not drawn) | 0 | . | 0 | 0 | 7 | 0
CCCCNC(=S)N1CCN(CC)CC1 | 4 | 45* | 2 | -2 | -10 | 4
COc1ccc(Cc2nnc(NC(=O)C3CCCO3)s2)cc1OC (stereo not drawn) | 6 | . | -1 | 2 | -7 | -1
CCn1c(SCC(=O)N2CCCc3ccccc32)nnc1-c1cccs1 | -1 | 0 | 3 | 8 | 2 | 21*
COc1ccc(CCNCC(=O)Nc2ccc(C)c(Br)c2)cc1OC | 2 | 0 | 5 | 1 | 13 | -1
O=C(CN1C(=O)S/C(=C/c2cccn2-c2ccc(O)cc2)C1=O)N1CCCC1 | 1 | 1 | 6 | 1 | -4 | -2
CCNc1nc(NCC)n2c(SCC(=O)Nc3ccc(OC)c(OC)c3)nnc2n1 | -2 | 32 | 4 | 3 | -19 | 7
O=C(C[C@H]1CC[C@@H]2[C@H](COC[C@H](O)CN2S(=O)(=O)c2ccc(F)cc2)O1)NCc1ccc(Cl)c(Cl)c1 | . | -1 | . | . | . | .
CO[C@H]1CN(C)C(=O)c2cc(NC(=O)Nc3ccccc3)ccc2OC[C@@H](C)N(C(=O)Nc2c(C)noc2C)C[C@H]1C | . | 36* | . | . | . | .
CO[C@@H]1CN(C)C(=O)c2ccc(NC(=O)C3CCCC3)cc2OC[C@H](C)NC[C@H]1C | . | -2 | . | . | . | .
Cc1ccc(Cc2c(-c3ccc(C#N)cc3)nc3ccc(Br)cn23)cc1 | . | -3 | 1 | 11 | -1 | 22*
NC(=O)CSc1nnc(-c2ccc(S(=O)(=O)N3CCCCC3)cc2)n1-c1ccccc1 | 3 | -1 | -1 | 4 | 0 | 40*
Cc1ccn2c(=O)nc(SCC(=O)N3CCC(C)CC3)nc2c1 | 4 | 52* | -2 | 2 | 8 | -2
Cc1ccc(C)c(NC(=O)COC(=O)CNC(=O)C2CCCCC2)c1 | -4 | 2 | -3 | 0 | 8 | 52*
O=C1C2=C(c3ccccc31)[N+](=O)[C@@H]1CCCC[C@@H]1N2[O-] | 27 | 63* | 6 | -14 | 17 | -12
CO[C@H]1CN(C)C(=O)c2cc(NC(=O)c3ccccc3)ccc2OC[C@@H](C)N(C)C[C@H]1C | . | -2 | . | . | . | .
SMILES | NSD2 HMT inh | Casp6 inh | LEDGF integ inh | MBD2 inh | TDP2 inh | UHRF1 MBD2 ctr
CN1C(=O)c2cc(NC(=O)c3cccc(C(F)(F)F)c3)ccc2OC[C@H]2O[C@@H](CC(=O)NCCN3CCCC3)CC[C@H]21 | . | -1 | . | . | . | .
c1ccc(COc2ccc(OCCCNC3CCCC3)cc2)cc1 | 19 | -3 | 8 | 9 | -13 | 31*
C[C@H]1CN([C@@H](C)CO)C(=O)c2cccc(NS(=O)(=O)c3ccccc3)c2O[C@@H]1CN(C)Cc1ccc2c(c1)OCO2 | . | 0 | . | . | . | .
O=C(O)CSCC(=O)N(Cc1ccccc1)c1nc(-c2ccccc2)c(-c2ccccc2)s1 | 2 | 37* | 1 | -2 | -11 | 1
CN(C)S(=O)(=O)n1cc(/C=C(\NC(=O)c2ccccc2F)C(=O)N2CCCCC2)c2ccccc21 | 0 | -3 | 6 | 2 | -2 | 24*
CC1CCCCC1n1c(-c2cccnc2)n[nH]c1=S (stereo not drawn) | -1 | -1 | 0 | -1 | -3 | 72*
O=C(C[n+]1cc(-c2ccc(F)cc2)n2c1CCC2)Nc1nc(-c2ccccc2)cs1 | 5 | . | -4 | -2 | 3 | 44*
OC[C@H]1[C@H](c2ccc(-c3cccc(F)c3)cc2)[C@H]2CN(Cc3cncnc3)CCCCN21 | . | 1 | . | . | . | .
Clc1cccc(-c2nn3c(Cn4cnc5ccccc54)nnc3s2)c1 | 4 | 57* | 2 | -3 | -8 | -5
COc1cc(C(=S)N2CCOCC2)cc(OC)c1OC(=O)c1ccc(F)cc1 | 1 | 0 | -4 | 3 | -5 | 1
CCOc1cccc(/C=C(/C#N)c2nc3ccccc3[nH]2)c1OCC(=O)O | 1 | 45* | 3 | -6 | 11 | -2
C[C@@H]1CN([C@H](C)CO)C(=O)c2cc(NS(=O)(=O)c3ccc(F)cc3)ccc2O[C@@H](C)CCCCO[C@@H]1CN(C)S(C)(=O)=O | . | 2 | . | . | . | .
CCCc1nc2c(C)cc(Br)cn2c1Cc1ccc(C)cc1 | . | 3 | -4 | 7 | 5 | 22*
CCC(C)COC(c1ccccc1)(c1ccccc1)C(Oc1nc(C)cc(C)n1)C(=O)O (stereo not drawn) | -3 | 3 | 0 | 1 | 4 | 41*
O=C(NCC1CCCO1)c1cc(S(=O)(=O)N2CCOCC2)c(Cl)cc1Cl (stereo not drawn) | 27 | 0 | -1 | 2 | 3 | 23*
O=C([C@H]1[C@H](CO)[C@H]2Cn3c(cccc3=O)[C@H]2N1Cc1ccccn1)N1CCC(Cc2ccccc2)CC1 | . | 41* | . | . | . | .
